Measurements: ChEMBL document CHEMBL4732095, “Novel naphthylamide derivatives as dual-target antifungal inhibitors: Design, synthesis and biological evaluation” (Eur J Med Chem, 2021)
pIC50: −log10 of the molar value. Activity calls are given as the source filed them. The rule behind the calls is not given here.

Assays:
Candida albicans [1] = test: Antifungal activity against Candida albicans ATCC SC5314 assessed as decrease in fungal cell density at 10 nM/mL by polarizing microscopy; assay type: functional, organism-based; details: dose 10.0 nmol/ml
Outline: (§1)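 C. albicans ATCC SC5314 observed by polarizing microscopy over treatment time. Untreated, fluconazole- and naftifine-treated control groups were included. Cell density, dividing cells and cell fracture were assessed, with cell counts taken per field.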

Candida albicans [2] = test: Antifungal activity against Candida albicans ATCC 10231 assessed as inhibition of microbial growth by NCCLS protocol based method; assay type: functional
Outline: (§2)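 Broth MIC50 determined following NCCLS guidelines in Sabouraud medium, with fungal suspension in 24-well format. Compound tested at 0.0625, 0.125, 0.5, 1, 2, 4, 8 and 16 μg/mL. Plates cultured statically at 35 °C. MIC50 is the lowest concentration giving 50% growth inhibition. Naftifine and fluconazole served as positive controls.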

Aspergillus fumigatus = test: Antifungal activity against Aspergillus fumigatus KM8001 assessed as inhibition of microbial growth by NCCLS protocol based method; assay type: functional; outline: as §2
Candida albicans [3] = test: Antifungal activity against fluconazole-resistant Candida albicans 17# assessed as inhibition of microbial growth by NCCLS protocol based method; assay type: functional
Nakaseomyces glabratus = test: Antifungal activity against Candida glabrata ATCC 0001 assessed as inhibition of microbial growth by NCCLS protocol based method; assay type: functional; outline: as §2
[4] = Inhibition of Candida albicans ATCC SC5314 SE incubated for 30 mins by spectrophotometric method
Outline: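 Enzymes (SE, CYP51) extracted from C. albicans SC5314 using kits. 50 µg enzyme incubated with varying compound concentrations for 30 min at 37 °C in Tris pH 7.4, KCl, MgCl2, 2 mM NADPH, with squalene or eburicol as substrate. Reaction stopped with acetonitrile and centrifuged. Eburicol consumption (CYP51) read by HPLC. Squalene, after sulfuric acid/formaldehyde derivatization, read at 400 nm (SE). IC50 reported.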

Candida albicans [5] = test: Antifungal activity against Candida albicans ATCC SC5314 assessed as reduction in cell division at 10 nM/mL by polarizing microscopy; assay type: functional, organism-based; details: dose 10.0 nmol/ml; outline: as §1
Pichia kudriavzevii = test: Antifungal activity against Candida krusei ATCC 6258 assessed as inhibition of microbial growth by NCCLS protocol based method; assay type: functional; outline: as §2
Candida albicans [6] = test: Antifungal activity against Candida albicans ATCC SC5314 assessed as induction of cell fracture at 10 nM/mL by polarizing microscopy; assay type: functional, organism-based; details: dose 10.0 nmol/ml; outline: as §1
Candida albicans [7] = test: Antifungal activity against fluconazole-resistant Candida albicans 901 assessed as inhibition of microbial growth by NCCLS protocol based method; assay type: functional
Candida tropicalis = test: Antifungal activity against Candida tropicalis ATCC 1369 assessed as inhibition of microbial growth by NCCLS protocol based method; assay type: functional; outline: as §2
Candida albicans [8] = test: Antifungal activity against fluconazole-resistant Candida albicans CaR assessed as inhibition of microbial growth by NCCLS protocol based method; assay type: functional
Candida albicans [9] = test: Antifungal activity against fluconazole-resistant Candida albicans 904 assessed as inhibition of microbial growth by NCCLS protocol based method; assay type: functional
Candida albicans [10] = test: Antifungal activity against fluconazole-resistant Candida albicans 632 assessed as inhibition of microbial growth by NCCLS protocol based method; assay type: functional

CN(C/C=C/c1ccccc1)Cc1cccc2ccccc12 [NAFTIFINE]
Activity (Candida albicans [1]): Active | MIC50 (Candida albicans [2]): 0.5 µg/mL | MIC50 (Aspergillus fumigatus): 8 µg/mL | MIC50 (Candida albicans [3]): > 16 µg/mL | MIC50 (Nakaseomyces glabratus): 0.25 µg/mL | pIC50 [4]: 6.55 | Activity (Candida albicans [5]): Active | MIC50 (Pichia kudriavzevii): 2 µg/mL | Activity (Candida albicans [6]): Active | MIC50 (Candida albicans [7]): > 16 µg/mL | MIC50 (Candida tropicalis): 0.5 µg/mL | MIC50 (Candida albicans [8]): > 16 µg/mL | MIC50 (Candida albicans [9]): > 16 µg/mL | MIC50 (Candida albicans [10]): > 16 µg/mL

CN(CC(=O)Nc1cccnc1)C(=O)c1cccc2ccccc12
MIC50 (Candida albicans [2]): 0.25 µg/mL | MIC50 (Aspergillus fumigatus): > 16 µg/mL | MIC50 (Nakaseomyces glabratus): 0.25 µg/mL | MIC50 (Pichia kudriavzevii): 0.5 µg/mL | MIC50 (Candida tropicalis): 0.25 µg/mL

O=C(NC(Cn1ccnc1)C(=O)NCc1ccccc1)c1ccc2ccccc2c1 (centres undefined)
MIC50 (Candida albicans [2]): 0.5 µg/mL | MIC50 (Aspergillus fumigatus): > 16 µg/mL | MIC50 (Nakaseomyces glabratus): 1 µg/mL | MIC50 (Pichia kudriavzevii): 1 µg/mL | MIC50 (Candida tropicalis): 0.5 µg/mL

CN(CC(=O)NCc1cccnc1)C(=O)c1ccc2ccccc2c1
MIC50 (Candida albicans [2]): 0.5 µg/mL | MIC50 (Aspergillus fumigatus): > 16 µg/mL | MIC50 (Nakaseomyces glabratus): 0.5 µg/mL | MIC50 (Pichia kudriavzevii): 0.25 µg/mL | MIC50 (Candida tropicalis): 0.25 µg/mL

O=C(CNC(=O)c1cccc2ccccc12)NC(Cn1ccnc1)C(=O)c1ccccc1 (centres undefined)
MIC50 (Candida albicans [2]): 0.25 µg/mL | MIC50 (Aspergillus fumigatus): 8 µg/mL | MIC50 (Nakaseomyces glabratus): 0.25 µg/mL | MIC50 (Pichia kudriavzevii): 0.5 µg/mL | MIC50 (Candida tropicalis): 0.125 µg/mL

CN(CC(=O)NCc1ccncc1)C(=O)c1cccc2ccccc12
MIC50 (Candida albicans [2]): 1 µg/mL | MIC50 (Aspergillus fumigatus): 8 µg/mL | MIC50 (Nakaseomyces glabratus): 1 µg/mL | MIC50 (Pichia kudriavzevii): 2 µg/mL | MIC50 (Candida tropicalis): 0.5 µg/mL

CN(CC(=O)NC(Cn1ccnc1)C(=O)c1ccccc1)C(=O)c1ccc2ccccc2c1 (centres undefined)
MIC50 (Candida albicans [2]): 0.125 µg/mL | MIC50 (Aspergillus fumigatus): 8 µg/mL | MIC50 (Nakaseomyces glabratus): 0.25 µg/mL | MIC50 (Pichia kudriavzevii): 0.25 µg/mL | MIC50 (Candida tropicalis): 0.25 µg/mL

CN(CC(=O)NCc1ccncc1)C(=O)c1ccc2ccccc2c1
MIC50 (Candida albicans [2]): 0.25 µg/mL | MIC50 (Aspergillus fumigatus): 8 µg/mL | MIC50 (Nakaseomyces glabratus): 2 µg/mL | MIC50 (Pichia kudriavzevii): 0.5 µg/mL | MIC50 (Candida tropicalis): 1 µg/mL

CN(CC(=O)Nc1ccncc1)C(=O)c1cccc2ccccc12
MIC50 (Candida albicans [2]): 0.5 µg/mL | MIC50 (Aspergillus fumigatus): 8 µg/mL | MIC50 (Nakaseomyces glabratus): 0.5 µg/mL | MIC50 (Pichia kudriavzevii): 0.5 µg/mL | MIC50 (Candida tropicalis): 1 µg/mL

O=C(NC(Cn1ccnc1)C(=O)NCc1ccccc1)c1cccc2ccccc12 (centres undefined)
MIC50 (Candida albicans [2]): 0.5 µg/mL | MIC50 (Aspergillus fumigatus): 8 µg/mL | MIC50 (Nakaseomyces glabratus): 0.5 µg/mL | MIC50 (Pichia kudriavzevii): 1 µg/mL | MIC50 (Candida tropicalis): 0.25 µg/mL

CC(NC(=O)c1ccc2ccccc2c1)C(=O)NC(Cn1ccnc1)C(=O)c1ccccc1 (centres undefined)
MIC50 (Candida albicans [2]): 0.25 µg/mL | MIC50 (Aspergillus fumigatus): 8 µg/mL | MIC50 (Nakaseomyces glabratus): 0.5 µg/mL | MIC50 (Pichia kudriavzevii): 0.25 µg/mL | MIC50 (Candida tropicalis): 0.125 µg/mL

O=C(NC(Cn1ccnc1)C(=O)NC1CCCCC1)c1cccc2ccccc12 (centres undefined)
MIC50 (Candida albicans [2]): 0.5 µg/mL | MIC50 (Aspergillus fumigatus): > 16 µg/mL | MIC50 (Nakaseomyces glabratus): 0.25 µg/mL | MIC50 (Pichia kudriavzevii): 0.5 µg/mL | MIC50 (Candida tropicalis): 1 µg/mL

CN(CC(=O)Nc1cccnc1)C(=O)c1ccc2ccccc2c1
MIC50 (Candida albicans [2]): 0.125 µg/mL | MIC50 (Aspergillus fumigatus): 4 µg/mL | MIC50 (Candida albicans [3]): 8 µg/mL | MIC50 (Nakaseomyces glabratus): 0.25 µg/mL | MIC50 (Pichia kudriavzevii): 0.25 µg/mL | MIC50 (Candida albicans [7]): > 16 µg/mL | MIC50 (Candida tropicalis): 0.125 µg/mL | MIC50 (Candida albicans [8]): 4 µg/mL | MIC50 (Candida albicans [9]): > 16 µg/mL | MIC50 (Candida albicans [10]): > 16 µg/mL
